TRPC4 block: blocks the mouse TRPC4 cation channel; hit rate 0.39% among 300,000; HEK293 TRPC4beta/mu-opioid, DAMGO-evoked Fluo4 calcium flux; active compounds read low; B-score at 10 µM; Q9QUQ5;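 active = B-score over 3 SD under the library average, no early fluorescence shift, positive overall ratio signal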
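Signal: kinetic Fluo4 fluorescence imaging of calcium influx. Material: stable TRPC4beta/mu-opioid receptor HEK293 cells. Probe or stimulus: DAMGO in two steps, submaximal then maximal.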
TRPC6 act: activators of mouse TRPC6 channel | Q61143 | HEK293-TRPC6 membrane potential dye fluorescence; active compounds read high | B-score at 10 µM | hit rate 0.13% among 310,000 | AID 2550;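 active = B-score of the integrated fluorescence ratio above library mean plus 3 SD, and starting fluorescence ratio within library mean plus 5 SD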;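 note: higher score means more depolarization so channel activation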
TRPC4 PAM: allosterically enhances the mouse TRPC4 cation channel; hit rate 0.42% among 310,000; B-score at 10 µM; HEK293 TRPC4beta/mu-opioid, DAMGO EC20, Fluo-4 Ca2+ flux; active compounds read high; Q9QUQ5;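 active = B-score of calcium response area above 5 SD of library B-scores, with initial fluorescence ratio within 5 SD of library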
TRPC6 inhibitor: blocks the mouse TRPC6 cation channel | Q61143 | HEK293-TRPC6, membrane potential dye, ACh-evoked depolarization; active compounds read low | B-score at 10 µM | hit rate 1.1% among 310,000;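 active = B-score under library mean minus 3 SD, initial fluorescence not abnormally high, positive integrated signal ratio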;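 note: B-score derived from integrated fluorescence ratio over the kinetic read; more negative B-score means stronger inhibition of depolarization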
TRPC4 agonist: TRPC4 (mouse) channel activation | HEK293 TRPC4beta/mu-opioid, Fluo4 calcium fluorescence; active compounds read high | hit rate 0.49% among 310,000 | Q9QUQ5 | AID 2237 | B-score at 10 µM;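 active = B-score above 5 SD of library B-scores, and initial fluorescence ratio not above library mean plus 5 SD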;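 note: positive B-score marks a calcium rise read as TRPC4 activation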
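Material: TRPC4beta and mu-opioid receptor HEK293 stable cells | Incubation: 45 min room-temperature Fluo4 loading, 110 s read | Detection: Kinetic Fluo4 calcium fluorescence | Measure: Integrated baseline-normalised fluorescence ratio, converted to per-well B score | Benchmarks: Low control buffer alone, high control maximal DAMGO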
A number is an active result. Rows were chosen to be rich in hits. Some 2.3% of all compounds tested hit in one or more screens of this group.

Screening CCCN(CCC)CCCNC(=O)c1cc2c(=O)n(CC)c3ccccc3c2s1 returned TRPC4 block inactive, TRPC6 act inactive, TRPC4 PAM inactive, TRPC6 inhibitor inactive and TRPC4 agonist 50.
`O=C(NCCc1ccccn1)C(F)(F)C(F)(F)C(F)(F)C(F)(F)C(F)(F)C(F)(F)C(F)(F)C(F)F` gave TRPC4 block inactive, TRPC6 act inactive, TRPC4 PAM inactive, TRPC6 inhibitor inactive and TRPC4 agonist 165.
Screening O=C1CSCC(=O)N1Cc1ccc(Cl)c(Cl)c1 returned TRPC4 block inactive, TRPC6 act inactive, TRPC4 PAM inactive, TRPC6 inhibitor inactive and TRPC4 agonist inactive.
For CCn1c(Cc2ccc(OC)cc2)nnc1SCc1nc2ccccc2c(=O)[nH]1 the results were TRPC4 block inactive, TRPC6 act inactive, TRPC4 PAM inactive, TRPC6 inhibitor inactive and TRPC4 agonist inactive.
CC(NS(=O)(=O)OCC(Cl)(Cl)Cl)c1ccc(Br)cc1 (stereo not drawn) was read as TRPC4 block inactive, TRPC6 act inactive, TRPC4 PAM 15, TRPC6 inhibitor inactive and TRPC4 agonist inactive.
COc1cc2ccccc2c2c1CCCC2=O was read as TRPC4 block -6, TRPC6 act inactive, TRPC4 PAM inactive, TRPC6 inhibitor inactive and TRPC4 agonist inactive.
`COc1cccc(OC)c1OCCCc1c(C)n[nH]c1C` gave TRPC4 block inactive, TRPC6 act inactive, TRPC4 PAM inactive, TRPC6 inhibitor inactive and TRPC4 agonist inactive.
Screening CCCN1Cc2cccc(C(=O)N3CCN(c4cc(Cl)ccc4C)CC3)c2C1=O returned TRPC4 block inactive, TRPC6 act inactive, TRPC4 PAM 15, TRPC6 inhibitor inactive and TRPC4 agonist inactive.
`Cc1cc(C)c(C)c(OCCCN(C)C)c1` gave TRPC4 block inactive, TRPC6 act inactive, TRPC4 PAM 13, TRPC6 inhibitor inactive and TRPC4 agonist 126.
`CC(C)c1c(O)nc(SCC(=O)N2CCOCC2)[nH]c1=O` gave TRPC4 block inactive, TRPC6 act inactive, TRPC4 PAM inactive, TRPC6 inhibitor inactive and TRPC4 agonist inactive.
COCCNc1c2c(nc3c(-c4ccccc4)c(C)nn13)CCCC2 was read as TRPC4 block inactive, TRPC6 act inactive, TRPC4 PAM inactive, TRPC6 inhibitor inactive and TRPC4 agonist inactive.
Cc1ccc(-c2n[nH]c(=O)c3ccccc23)cc1S(=O)(=O)Nc1ccccc1 was read as TRPC4 block inactive, TRPC6 act inactive, TRPC4 PAM 12, TRPC6 inhibitor inactive and TRPC4 agonist inactive.
Screening Cc1ccc(C)c(NC(=O)CCc2nnc3ccc(N4CCCC4)nn23)c1 returned TRPC4 block inactive, TRPC6 act inactive, TRPC4 PAM inactive, TRPC6 inhibitor inactive and TRPC4 agonist inactive.
CCCc1cc(=O)[nH]c2nnc(SCC(=O)NCc3ccc4c(c3)OCO4)n12 was read as TRPC4 block inactive, TRPC6 act inactive, TRPC4 PAM inactive, TRPC6 inhibitor inactive and TRPC4 agonist inactive.
`CCCc1cc(NCCCCO)n2c(nc3ccccc32)c1C#N` gave TRPC4 block inactive, TRPC6 act inactive, TRPC4 PAM inactive, TRPC6 inhibitor inactive and TRPC4 agonist inactive.
`CCN(CCNC(=O)C1CCN(S(=O)(=O)c2cccc3nsnc23)CC1)c1ccccc1` gave TRPC4 block inactive, TRPC6 act inactive, TRPC4 PAM inactive, TRPC6 inhibitor inactive and TRPC4 agonist inactive.
CCn1c(C)c(C)c2cc(C(=O)NCCCN3CCCCC3C)ccc21 (stereo not drawn) was read as TRPC4 block inactive, TRPC6 act inactive, TRPC4 PAM inactive, TRPC6 inhibitor inactive and TRPC4 agonist inactive.
O=C(O)CCC(=O)NN1C(=O)c2ccccc2NC1c1ccc(F)cc1 (stereo not drawn) was read as TRPC4 block inactive, TRPC6 act inactive, TRPC4 PAM 11, TRPC6 inhibitor inactive and TRPC4 agonist inactive.
Cc1cccc(NC2CCCCC2NS(=O)(=O)c2ccccc2)c1 (stereo not drawn) was read as TRPC4 block inactive, TRPC6 act inactive, TRPC4 PAM 13, TRPC6 inhibitor inactive and TRPC4 agonist inactive.
`CC1CCCCC1NC(=O)CN(C)S(=O)(=O)c1ccc2c(c1)c(=O)n(C)c(=O)n2C` (stereo not drawn) gave TRPC4 block inactive, TRPC6 act inactive, TRPC4 PAM inactive, TRPC6 inhibitor inactive and TRPC4 agonist inactive.
For COc1ccc(C(CNC(=O)C(C)c2ccc3cc(OC)ccc3c2)N(C)C)cc1 (stereo not drawn) the results were TRPC4 block inactive, TRPC6 act inactive, TRPC4 PAM inactive, TRPC6 inhibitor inactive and TRPC4 agonist 204.
For Cc1nn(Cc2noc(C(=O)NCc3ccccn3)n2)c(C)c1Br the results were TRPC4 block inactive, TRPC6 act inactive, TRPC4 PAM inactive, TRPC6 inhibitor inactive and TRPC4 agonist inactive.
For Cc1ccc(S(=O)(=O)c2cnc(-c3ccccc3)nc2N2CCN(C)CC2)cc1 the results were TRPC4 block -6, TRPC6 act inactive, TRPC4 PAM inactive, TRPC6 inhibitor inactive and TRPC4 agonist inactive.
Screening CCN(CC)C(=O)n1c(Cc2ccccc2)nc2ccccc21 returned TRPC4 block inactive, TRPC6 act inactive, TRPC4 PAM inactive, TRPC6 inhibitor inactive and TRPC4 agonist inactive.
`S=c1nc[nH]c2c1sc1nc(N3CCOCC3)c3c(c12)CCCC3` gave TRPC4 block inactive, TRPC6 act inactive, TRPC4 PAM inactive, TRPC6 inhibitor inactive and TRPC4 agonist inactive.
CCN(CCCNS(=O)(=O)c1cc(-c2cc(C)no2)ccc1C)Cc1ccccc1 was read as TRPC4 block inactive, TRPC6 act inactive, TRPC4 PAM inactive, TRPC6 inhibitor inactive and TRPC4 agonist 175.
For Cc1cccc(N(C(=O)c2snc(C(N)=O)c2N)C(C(=O)NCC2CCCO2)c2ccc3ncccc3c2)c1 (stereo not drawn) the results were TRPC4 block -6, TRPC6 act inactive, TRPC4 PAM inactive, TRPC6 inhibitor inactive and TRPC4 agonist inactive.
Cc1cnc(C(=O)Nc2cc(S(=O)(=O)N3CCOCC3)ccc2N2CCN(C)CC2)cn1 was read as TRPC4 block inactive, TRPC6 act inactive, TRPC4 PAM 11, TRPC6 inhibitor inactive and TRPC4 agonist inactive.
For CSCc1c(C(=O)Nc2ccc3c(c2)OCO3)oc2ccccc12 the results were TRPC4 block inactive, TRPC6 act inactive, TRPC4 PAM inactive, TRPC6 inhibitor inactive and TRPC4 agonist inactive.
Screening COc1cccc(-c2cc(C(=O)N3CCN(C(=O)c4ccco4)CC3)on2)c1 returned TRPC4 block inactive, TRPC6 act inactive, TRPC4 PAM inactive, TRPC6 inhibitor inactive and TRPC4 agonist inactive.
`CCCCN(C)CCNC(=O)c1cc2cc3ccc(OC)cc3nc2o1` gave TRPC4 block inactive, TRPC6 act inactive, TRPC4 PAM 12, TRPC6 inhibitor inactive and TRPC4 agonist inactive.
Cc1nc(NC(=O)c2ccc(Cl)cc2)nc2cc3c(cc12)OCO3 was read as TRPC4 block inactive, TRPC6 act inactive, TRPC4 PAM inactive, TRPC6 inhibitor inactive and TRPC4 agonist inactive.
For CC1(C)CC(NC2C3CC4CC(C3)CC2C4)CC(C)(C)N1 (stereo not drawn) the results were TRPC4 block inactive, TRPC6 act inactive, TRPC4 PAM 12, TRPC6 inhibitor inactive and TRPC4 agonist inactive.
